The source of these data is ChEMBL document CHEMBL3232922, “Discovery and SAR of 6-alkyl-2,4-diaminopyrimidines as histamine H₄ receptor antagonists” (J Med Chem, 2014).

In data set [1] the target is Histamine H4 receptor (Rattus norvegicus, UniProt Q91ZY1). In words: Displacement of [3H]histamine from rat histamine H4 receptor expressed in SK-N-MC cells after 45 mins by competition binding analysis. It counts as cell-based. Put shortly: (§1)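 Transfected cells expressing the H4 receptor, competition against [3H]histamine. Ki is the geometric mean of at least three independent determinations (each in triplicate), calculated by the Cheng–Prusoff equation.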

Data set [2] is described as follows: Tmax in Balb/c mouse at 5 mg/kg, po. In kind it is ADME, organism-based. More on the design: dose 5 mg/kg, route oral. The note with it: in vivo.
A short description of data set [3]: Initial plasma concentration in beagle dog at 2 mg/kg, iv. It counts as ADME, organism-based, Canis lupus familiaris. More on the design: dose 2 mg/kg, route intravenous.
Data set [4] can be described thus: Cmax in Balb/c mouse at 5 mg/kg, po. The arrangement: dose 5 mg/kg, route oral. The settings on record: in vivo. In kind it is ADME, organism-based.
The nature of data set [5]: Initial plasma concentration in Balb/c mouse at 2 mg/kg, iv. It counts as ADME, organism-based. More on the design: dose 2 mg/kg, route intravenous.
Data set [6] addresses T1, Histamine H4 receptor (Mus musculus, UniProt Q91ZY2).
T1 sequence (Q91ZY2 whole entry): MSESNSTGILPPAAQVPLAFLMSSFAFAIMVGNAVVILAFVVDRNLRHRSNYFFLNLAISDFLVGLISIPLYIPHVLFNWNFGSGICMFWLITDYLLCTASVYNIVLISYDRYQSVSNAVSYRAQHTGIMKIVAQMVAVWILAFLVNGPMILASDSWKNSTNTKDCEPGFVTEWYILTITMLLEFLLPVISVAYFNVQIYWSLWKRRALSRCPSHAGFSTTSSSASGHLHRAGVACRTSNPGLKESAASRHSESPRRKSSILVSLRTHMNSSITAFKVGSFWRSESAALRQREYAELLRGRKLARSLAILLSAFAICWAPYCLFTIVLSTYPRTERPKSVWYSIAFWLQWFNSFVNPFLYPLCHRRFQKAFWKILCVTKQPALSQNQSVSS
The data set is described as follows: Displacement of [3H]histamine from mouse histamine H4 receptor expressed in SK-N-MC cells after 45 mins by competition binding analysis. It counts as cell-based. Put shortly: as §1

In data set [7] the target is T2, Voltage-gated inwardly rectifying potassium channel KCNH2 (Homo sapiens, UniProt Q12809). In words: Inhibition of human ERG channel up to 30 uM by astemizole binding assay.
The target in data set [8] is T2, Voltage-gated inwardly rectifying potassium channel KCNH2. In words: Inhibition of human ERG channel transfected in HEK293 cells assessed as K+ current at up to 10 uM by patch clamp assay. In kind it is cell-based. (In general: The patch-clamp technique gives a direct electrical read-out from membranes.)
Data set [9] deals with Histamine H4 receptor (Homo sapiens, UniProt Q9H3N8). The data set is described as follows: Antagonist activity at human histamine H4 receptor expressed in SK-N-MC cells assessed as reduction of histamine-induced inhibition of cAMP-mediated beta-galactosidase reporter gene activity treated 10 mins prior to histamine challenge by microplate reader analysis. In kind it is functional, cell-based. The note with it: read-out: pA2 (converted). For orientation: Reporter assays use an easily measured gene product as a stand-in for the process of interest.

The nature of data set [10]: Half life in mouse brain at 5 mg/kg, po administered as single dose by LC-MS/MS analysis. It counts as ADME, organism-based. The arrangement: dose 5 mg/kg, route oral. Put shortly:
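Mice received one oral dose of 5 mg/kg. Brain, liver and kidneys were surgically removed from three mice per time point for up to 96 h after dosing. Tissue drug levels were measured by LC–MS/MS with a lower limit of quantitation of 1 ng/g. Tmax and t1/2 are reported as means.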

A short description of data set [11]: Oral bioavailability in rat at 10 mg/kg. It counts as ADME, organism-based. The settings on record: in vivo.
Data set [12] in a line: AUC in rat at 2 mg/kg, iv. It counts as ADME, organism-based. More on the design: dose 2 mg/kg, route intravenous. The note with it: plasma.
Data set [13] can be described thus: Half life in Sprague-Dawley rat at 500 mg/kg, po. In kind it is ADME, organism-based. The note with it: in vivo. More on the design: dose 500 mg/kg, route oral.

T2 sequence (Q12809 whole entry): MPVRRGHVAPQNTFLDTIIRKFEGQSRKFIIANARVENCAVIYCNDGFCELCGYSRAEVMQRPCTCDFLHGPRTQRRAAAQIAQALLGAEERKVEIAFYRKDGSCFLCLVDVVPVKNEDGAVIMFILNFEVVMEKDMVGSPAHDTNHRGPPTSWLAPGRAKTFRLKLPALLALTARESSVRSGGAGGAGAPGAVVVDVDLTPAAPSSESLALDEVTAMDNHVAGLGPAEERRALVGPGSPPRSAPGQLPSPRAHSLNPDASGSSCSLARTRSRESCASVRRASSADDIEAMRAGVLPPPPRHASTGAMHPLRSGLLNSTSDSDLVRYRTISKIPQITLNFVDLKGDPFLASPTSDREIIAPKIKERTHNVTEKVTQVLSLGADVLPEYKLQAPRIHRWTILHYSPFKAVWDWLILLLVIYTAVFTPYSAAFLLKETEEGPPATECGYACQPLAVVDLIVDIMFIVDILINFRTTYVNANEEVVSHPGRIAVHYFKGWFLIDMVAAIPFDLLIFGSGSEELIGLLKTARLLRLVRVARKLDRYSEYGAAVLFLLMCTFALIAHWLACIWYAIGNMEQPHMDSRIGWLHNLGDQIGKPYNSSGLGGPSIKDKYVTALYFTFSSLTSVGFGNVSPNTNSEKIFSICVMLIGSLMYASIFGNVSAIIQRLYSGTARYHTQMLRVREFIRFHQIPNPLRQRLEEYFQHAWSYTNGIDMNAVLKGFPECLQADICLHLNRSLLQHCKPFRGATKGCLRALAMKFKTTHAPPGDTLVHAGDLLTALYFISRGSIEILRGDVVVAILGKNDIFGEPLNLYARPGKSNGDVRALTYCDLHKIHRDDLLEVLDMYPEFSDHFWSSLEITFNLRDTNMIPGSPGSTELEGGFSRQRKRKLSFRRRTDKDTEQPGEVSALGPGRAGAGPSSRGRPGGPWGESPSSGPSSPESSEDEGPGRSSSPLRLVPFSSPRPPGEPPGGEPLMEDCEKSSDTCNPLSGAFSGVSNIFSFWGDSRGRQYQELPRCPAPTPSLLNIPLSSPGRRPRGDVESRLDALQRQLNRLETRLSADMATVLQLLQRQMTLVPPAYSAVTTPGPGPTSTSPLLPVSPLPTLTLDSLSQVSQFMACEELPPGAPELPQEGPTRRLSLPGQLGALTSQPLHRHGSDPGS
Chain of Histamine H4 receptor (Rattus norvegicus, UniProt Q91ZY1) (Q91ZY1 whole entry): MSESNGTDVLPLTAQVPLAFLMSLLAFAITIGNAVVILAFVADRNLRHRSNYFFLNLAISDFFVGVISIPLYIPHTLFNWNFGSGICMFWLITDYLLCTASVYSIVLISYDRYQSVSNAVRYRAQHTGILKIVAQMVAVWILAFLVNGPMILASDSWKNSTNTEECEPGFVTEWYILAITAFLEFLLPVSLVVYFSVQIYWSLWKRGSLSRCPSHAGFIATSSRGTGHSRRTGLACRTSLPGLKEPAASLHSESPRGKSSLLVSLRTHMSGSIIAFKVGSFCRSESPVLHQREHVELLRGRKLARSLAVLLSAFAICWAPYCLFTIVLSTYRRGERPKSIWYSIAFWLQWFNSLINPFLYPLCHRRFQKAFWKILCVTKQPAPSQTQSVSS
Chain of Histamine H4 receptor (Homo sapiens, UniProt Q9H3N8) (Q9H3N8 whole entry): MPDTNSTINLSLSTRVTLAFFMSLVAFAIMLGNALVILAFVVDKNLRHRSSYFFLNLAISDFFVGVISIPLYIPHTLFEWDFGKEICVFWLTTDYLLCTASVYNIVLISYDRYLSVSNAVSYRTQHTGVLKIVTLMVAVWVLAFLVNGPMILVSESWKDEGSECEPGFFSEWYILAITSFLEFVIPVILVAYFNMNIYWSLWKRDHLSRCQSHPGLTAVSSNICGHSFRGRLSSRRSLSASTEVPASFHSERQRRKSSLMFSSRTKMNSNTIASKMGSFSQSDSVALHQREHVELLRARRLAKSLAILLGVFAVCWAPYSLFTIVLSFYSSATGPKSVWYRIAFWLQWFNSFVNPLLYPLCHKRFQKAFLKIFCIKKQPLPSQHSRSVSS

One may read the Ki as a measure of affinity in units of concentration, obtained from inhibition or displacement. As a reminder, the Tmax is the time from dosing to the highest level. One may read the Cmax as the peak of the concentration-time curve. What is called half-life is the time in which the quantity being followed falls by half. Higher therefore signals slow loss. As a reminder, the bioavailability is dose-corrected exposure relative to a reference, in per cent. The low end stands for little systemic uptake, the high end for much systemic uptake. In general, AUC refers to the area under the concentration-time curve, a measure of exposure. Higher therefore signals high exposure. For `CC(C)c1cc(N2CC[C@@H](N)C2)nc(N)n1` [JNJ-39758979], the values for the inhibition constant Ki in data set [1] and in data set [6] were 188 nM and 5.3 nM, respectively. The Tmax in [2] worked out at 2 h. The values for the C0 in data set [3] and in data set [5] were 4220 nM and 1020 nM, respectively. This molecule came in with a maximum concentration (Cmax) in data set [4] of 790 nM. The “inhibition (INH)” value in data set [7] and in data set [8] was “Not Active” in each case. In addition, the Kb in data set [9] was 12.6 nM. In addition, the half-life in [10] is 42.5 h; in data set [13], 12 h. This molecule also registered a bioavailability in data set [11] of 36%. In data set [12], this molecule had an area under the curve (AUC) of 1.4 µM·h.
